High-throughput results: PubChem, several laboratories
Efflux pump inh = inhibitors of Candida efflux pumps in yeast, primary screen, S. cerevisiae, Nile Red, multiplex | S. cerevisiae Candida pump triplex | inhibition, % at 10 µM | actives 0.44% (n = 330,000) | AID 485275, 2010;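 active = plate passing quality check with inhibition over a set limit, or well fluorescence over plate mean plus 4 SD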;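 also: Nile Red retained in pooled yeast measured as flow cytometry median fluorescence; 0% = buffer negative control and 100% = Enniatin B positive control; higher means more Nile Red kept so more efflux inhibition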
TAG inh = inhibitors of triacylglycerol accumulation, primary screen, cell-based, uHTS, fluorescence, H9c2. H9c2 cells, Nile Red lipid (TAG) fluorescence; cells loaded with 200 µM oleic acid. inhibition, % at 12.5 µM. actives 0.66% (n = 230,000);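 active = pattern-corrected inhibition of lipid staining of at least 50% with the nuclear-stain viability signal not falling by more than 50%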;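 also: 0% = DMSO wells and 100% = triacsin C control wells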
sPLA2-III inh = human group III sPLA2 inhibitors, primary screen, biochemical, QFRET, BODIPY PC-A2 liposome substrate; Group 3 secretory phospholipase A2 (Homo sapiens), Q9NZ20; QFRET BODIPY PC-A2 liposome hydrolysis, fluorescence; inhibition, % at 12.2 µM; actives 0.56% (n = 370,000); AID 743126, 2013;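 active = inhibition above mean plus 3 SD of compounds lying within the high and low control bounds, cut at about 19% in these data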;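 also: 0% = median of test compound wells and 100% = no enzyme DMSO wells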
Target sequence (Q9NZ20 whole entry, looked up): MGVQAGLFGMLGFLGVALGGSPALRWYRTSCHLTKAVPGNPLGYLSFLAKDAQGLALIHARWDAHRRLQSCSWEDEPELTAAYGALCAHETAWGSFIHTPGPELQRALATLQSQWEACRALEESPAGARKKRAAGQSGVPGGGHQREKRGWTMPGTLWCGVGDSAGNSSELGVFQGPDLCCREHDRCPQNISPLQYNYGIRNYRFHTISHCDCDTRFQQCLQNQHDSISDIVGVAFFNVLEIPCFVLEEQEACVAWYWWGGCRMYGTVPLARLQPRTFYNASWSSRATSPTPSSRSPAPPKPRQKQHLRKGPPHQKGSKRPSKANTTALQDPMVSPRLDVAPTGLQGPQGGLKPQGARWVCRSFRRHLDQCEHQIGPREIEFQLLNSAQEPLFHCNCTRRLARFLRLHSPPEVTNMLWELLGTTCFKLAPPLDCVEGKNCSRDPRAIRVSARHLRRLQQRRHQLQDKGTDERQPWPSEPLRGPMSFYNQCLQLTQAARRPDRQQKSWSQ
MT1-MMP act inh = blockers of MT1-MMP proenzyme processing, primary screen, HT1080 RFP-PRO-GFP cells, GFP/RFP fluorescence. Matrix metalloproteinase-14 (Homo sapiens), P50281. GFP/RFP ratio fluorescence, overnight; percent of plate control window, DMSO zero. GFP/RFP ratio change, % at 20 µM. actives 0.061% (n = 360,000);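 active = GFP/RFP ratio change of at least 30% with cell ATP level not reduced by more than half and red fluorescence within 50% of control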
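Compound: 20 µM single dose, 1% DMSO / System: HT1080 RFP-PRO-GFP cells / Controls: DMSO and RFP-L50D-GFP cell wells / Read-out basis: GFP/RFP fluorescence ratio / Schedule: overnight compound exposure at 37 °C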
Yeast cmpd fluor = compound fluorescence in yeast efflux pump counter-screen; fluorescence ratio to DMSO, % at 10 µM; actives 4% (n = 1,700); shares compounds with Efflux pump inh; S. cerevisiae AD/pABC3, flow cytometry;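 active = fluorescence ratio to DMSO above its plate's cutoff, the plate mean ratio plus 5 SD, cut at about 210% in these data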;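 also: unstained yeast with no Nile Red so the signal is compound autofluorescence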
Mdr1 pump inh = inhibitors of Candida albicans Mdr1 efflux, confirmation, flow cytometry, singleplex, Cherry Pick1 set | shares compounds with Efflux pump inh | S. cerevisiae AD/CaMDR1, Nile Red efflux | inhibition, % at 10 µM | actives 1% (n = 1,700) | AID 588518, 2011; in the data active = inhibition above about 26%;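 also: 0% = DMSO vehicle and 100% = reference inhibitor; higher means more Nile Red retained so more efflux inhibition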
CaCdr2 efflux inh = inhibitors of Candida albicans Cdr2 efflux pump, confirmation, S. cerevisiae AD/CaCDR2, flow cytometry, cherry pick 1, singleplex. shares compounds with Efflux pump inh. Nile Red retention. Nile Red retention ratio vs DMSO, % at 10 µM. actives 4% (n = 1,700). AID 588520, 2011; in the data active = Nile Red retention ratio vs DMSO above about 190%;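 also: higher ratio means more blocking of Cdr2 efflux of the dye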
CaCdr1 efflux inh = inhibitors of Candida albicans Cdr1 efflux pump, confirmation, S. cerevisiae AD/CaCDR1, flow cytometry, cherry pick 1, singleplex; shares compounds with Efflux pump inh; Nile Red efflux; inhibition, % at 10 µM; actives 1% (n = 1,700);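 active = inhibition above the screen-wide mean plus twice its standard deviation, cut at about 32% in these data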
Active calls of the source: *. A selection: hits, their analogues and other compounds. The true share with any hit is near 1.3%.

For CC1=C(C)CC(C(=O)Nc2cccc([N+](=O)[O-])c2)C(C(=O)O)C1 (configuration not stated) the results were Efflux pump inh 34.8*, sPLA2-III inh 0.4, MT1-MMP act inh 14.5, Yeast cmpd fluor 98.2, Mdr1 pump inh -0.4, CaCdr2 efflux inh 91.4 and CaCdr1 efflux inh -0.1.
Screening O=C(CN1CCCc2ccccc21)N/N=C/c1c(O)ccc2ccccc12 returned Efflux pump inh 12.7*, sPLA2-III inh 3.5, MT1-MMP act inh -14.5, Yeast cmpd fluor 94.0, Mdr1 pump inh -0.1, CaCdr2 efflux inh 106.0 and CaCdr1 efflux inh 0.1.
COc1ccccc1CNC(=O)C1CCN(S(=O)(=O)c2ccc(-n3cnnn3)cc2)CC1 was read as Efflux pump inh -0.2, sPLA2-III inh -3.2 and MT1-MMP act inh -1.7.
For Cc1ccc(CNC(=O)c2ccc(N3CCC4(CC3)CC(c3ccccc3)=NO4)c(NC(=O)c3cccc(C)c3)c2)cc1 the results were Efflux pump inh 0.0, TAG inh 30.1, sPLA2-III inh 3.6 and MT1-MMP act inh 3.9.
Cn1ccc(C(=O)Nc2sc3c(c2C(N)=O)CCCCC3)n1 was read as Efflux pump inh -0.1, TAG inh -16.7, sPLA2-III inh 5.4 and MT1-MMP act inh -4.3.
For CC1(C(=O)Nc2cccc(Oc3ccccc3)c2)CCN1Cc1cccc2c1OCO2 (configuration not stated) the results were TAG inh -19.3, sPLA2-III inh 10.5 and MT1-MMP act inh -5.5.
Screening COc1ccc(S(=O)(=O)N2CCOC2CNC(=O)C(=O)NCc2ccc3c(c2)OCO3)cc1 (configuration not stated) returned Efflux pump inh -0.1, TAG inh 13.9, sPLA2-III inh -1.0, MT1-MMP act inh -0.1, Yeast cmpd fluor 97.8, Mdr1 pump inh -0.2, CaCdr2 efflux inh 102.2 and CaCdr1 efflux inh -0.1.
O=c1[nH]c(C2CCN(S(=O)(=O)c3ccc(S(=O)(=O)NC4CC4)cc3)CC2)nc2c1nnn2Cc1ccccc1 was read as Efflux pump inh 0.5, sPLA2-III inh -56.7 and MT1-MMP act inh 1.7.
Screening COc1ccc(NC(=O)CN(C)CC(=O)N(C)C2(C#N)CCC(C)CC2)cc1 (configuration not stated) returned Efflux pump inh 0.0, TAG inh -10.4, sPLA2-III inh 2.5 and MT1-MMP act inh -2.3.
COC(=O)[C@]12C[C@H](CC(=O)N3CCN(C(=O)c4ccco4)CC3)C(=O)N(CCc3ccc(OC)c(OC)c3)C1=C[C@H](C(C)(C)C)O[C@@H]2C was read as sPLA2-III inh -7.9.
`CN(CC(=O)N1CCN(Cc2ccccc2)CC1)S(=O)(=O)c1cccc2nsnc12` gave Efflux pump inh -0.1, TAG inh -2.0, sPLA2-III inh 6.8 and MT1-MMP act inh 0.4.
Screening COc1cc(/C=C(\C#N)c2nc3ccccc3[nH]2)c([N+](=O)[O-])cc1OCc1ccccc1 returned Efflux pump inh -0.1, TAG inh -1.0, sPLA2-III inh -5.2 and MT1-MMP act inh -23.9.
Screening CC(C)N(C(=O)N1CCN(c2ccnc3cc(Cl)ccc23)CC1)C(C)C returned sPLA2-III inh -1.8 and MT1-MMP act inh -5.1.
Screening COc1ccc(C)c(-n2c(=O)n(Cc3ccccc3)c(=O)c3[nH]cnc32)c1 returned Efflux pump inh -0.1, TAG inh -6.4, sPLA2-III inh -5.9 and MT1-MMP act inh -0.3.
`CCSc1nnc(NC(NC(C)=O)(C(F)(F)F)C(F)(F)F)s1` gave Efflux pump inh 13.8*, sPLA2-III inh 2.2, MT1-MMP act inh -1.2, Yeast cmpd fluor 116.8, Mdr1 pump inh 0.9, CaCdr2 efflux inh 130.8 and CaCdr1 efflux inh 0.6.
COc1ccc(-c2nc(NC(=O)c3nc4nccc(C)n4n3)sc2C)cc1 was read as Efflux pump inh 1.0*, TAG inh 4.9, sPLA2-III inh -1.9, MT1-MMP act inh 4.0, Yeast cmpd fluor 95.3, Mdr1 pump inh -0.2, CaCdr2 efflux inh 116.2 and CaCdr1 efflux inh 0.1.
`CCSc1nnc(NC(NC(=O)c2ccco2)(C(F)(F)F)C(F)(F)F)s1` gave Efflux pump inh 0.0, TAG inh -7.9, sPLA2-III inh -0.4 and MT1-MMP act inh 0.6.
For CN(CCCOC(=O)c1cc2ccccc2o1)C1CN(Cc2cn(Cc3ccc([N+](=O)[O-])cc3)nn2)S(=O)(=O)C1 (configuration not stated) the results were sPLA2-III inh -7.4.
CCCCCCCCCCC[N+](C)(C)CC/C=C1/c2ccccc2Sc2ccc(Cl)cc21 was read as Efflux pump inh 1.8*, MT1-MMP act inh -24.4, Yeast cmpd fluor 146.5, Mdr1 pump inh 1.1, CaCdr2 efflux inh 259.7* and CaCdr1 efflux inh 0.4.
`O=C(Nc1cccc2ccccc12)c1cn(-c2ccccc2)nc1-c1cccs1` gave Efflux pump inh 9.0*, MT1-MMP act inh -6.4, Yeast cmpd fluor 104.5, Mdr1 pump inh 0.1, CaCdr2 efflux inh 102.9 and CaCdr1 efflux inh 0.1.
Screening O=C(COc1ccc(-c2ccccc2)cc1)NNC(=O)Nc1ccc(F)cc1F returned Efflux pump inh 3.0*, TAG inh -7.9, sPLA2-III inh -19.8, MT1-MMP act inh -0.9, Yeast cmpd fluor 109.0, Mdr1 pump inh 0.0, CaCdr2 efflux inh 110.2 and CaCdr1 efflux inh 0.0.
`O=C(OCc1ccccc1)c1ccc(Br)o1` gave Efflux pump inh 1.1*, TAG inh -4.1, sPLA2-III inh -1.0, MT1-MMP act inh -4.4, Yeast cmpd fluor 100.2, Mdr1 pump inh 0.1, CaCdr2 efflux inh 116.2 and CaCdr1 efflux inh -0.2.
O=C(O)c1ccc(N2C(=O)/C(=C/c3ccc(-c4ccc([N+](=O)[O-])cc4)o3)C=C2c2ccccc2)cc1 was read as Efflux pump inh 4.7*, TAG inh -19.1, MT1-MMP act inh 44.2, Yeast cmpd fluor 733.8*, Mdr1 pump inh 2.0, CaCdr2 efflux inh active and CaCdr1 efflux inh 2.1.
